From PubChem BioAssay
HePTP inh = human HePTP phosphatase inhibition. P35236. recombinant HePTP phosphatase activity, OD absorbance. inhibition, % at 20 µM. 110,000 tested, 0.64% active. AID 521; in the data active = inhibition above about 50%
RORA act = activates the human nuclear receptor RORA; CHO-K1 Gal4-RORA LBD luciferase reporter, luminescence; percent increase over mock-subtracted basal signal; 65,000 tested, 1.5% active; P35398; activation, % at 10 µM; AID 560;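 active = activation above the mean of all tested compounds plus 3 SD, cut at about 49% in these data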
M1 antagonist = antagonists of rat M1 muscarinic receptor. 64,000 tested, 3.4% active. B-score at 10 µM. P08482. CHO-M1 cells, Fluo-4 calcium, ACh EC80 antagonist mode; active compounds read low. AID 628;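 active = calcium fluorescence response, raw or row-and-column corrected B-score, differing from the plate sample mean either way at a set confidence level, mostly lower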
SF-1 act = activators of human nuclear receptor SF-1. Q13285. CHO-K1 Gal4-SF-1 LBD luciferase reporter; % increase over DMSO SF-1-specific signal. activation, % at 10 µM. 65,000 tested, 1.9% active;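 active = activation above the mean activation of all tested compounds plus 3 SD, cut at about 50% in these data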
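Compound – one dose, 10 µM compound, 1% DMSO · Test system – transient Gal4-SF-1 LBD reporter, CHO-K1 · Input – 4,000 cells in each well · Read-out basis – percent activation relative to DMSO median and mock-transfected background · Replicates – single measurement per compound · Technique – steady-glow luciferase luminescence, read after 15 min reagent incubation · Timing – 20 h compound treatment, 37 °C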
D1 mod = allosterically modulates the human D1 dopamine receptor; P21728; HEK293 D1, CRE-luciferase, dopamine EC30 potentiation; actives deviate in either direction; B-score at 10 µM; 58,000 tested, 5.9% active; AID 641;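 active = luminescence count or its row- and column-corrected plate score outside the 99.7% band of the plate's sample wells, on either side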
Target sequence (P21728 whole entry, looked up): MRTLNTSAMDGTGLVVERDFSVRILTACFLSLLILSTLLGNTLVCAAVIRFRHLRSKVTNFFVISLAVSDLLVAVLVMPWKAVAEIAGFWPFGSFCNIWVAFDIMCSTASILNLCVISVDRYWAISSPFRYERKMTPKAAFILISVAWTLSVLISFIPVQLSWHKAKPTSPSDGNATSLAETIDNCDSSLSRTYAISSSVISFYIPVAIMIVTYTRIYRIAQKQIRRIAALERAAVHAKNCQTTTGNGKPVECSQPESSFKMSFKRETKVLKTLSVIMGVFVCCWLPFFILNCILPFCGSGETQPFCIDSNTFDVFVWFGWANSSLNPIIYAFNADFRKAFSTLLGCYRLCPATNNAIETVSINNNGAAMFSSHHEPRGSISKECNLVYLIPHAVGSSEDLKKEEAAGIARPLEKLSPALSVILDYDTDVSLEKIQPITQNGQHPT
M1 agonist = M1 muscarinic receptor agonism. CHO-M1 cells, Fluo-4 calcium fluorescence, agonist mode; active compounds read high. AID 626. 64,000 tested, 3% active. B-score at 10 µM;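 active = fluorescence rise, raw or as B-score row- and column-corrected plate score, outside the 99.7% band of its plate's samples, either direction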
D1 PAM confirm = D1 receptor (human) allosteric modulation, confirmed | HEK293 D1 CRE-luciferase, dopamine EC30 potentiation; active compounds read high | 2,200 tested, 88% active | luminescence at 10 µM | shares compounds with D1 mod | AID 642;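 active = luminescence in either of two replicates above the same-plate mean plus 3 SD of the low-dose dopamine control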
D1 no dopamine = D1 (human) signaling in absence of dopamine; shares compounds with D1 mod; HEK293 D1 CRE-luciferase, luminescence, no dopamine; active compounds read high; luminescence at 10 µM; 1,900 tested, 0.8% active; in the data active = luminescence above about 3900
Isoprot counter = alters isoproterenol CRE-luciferase response in HEK293 cells | shares compounds with D1 mod | HEK293 D1 CRE-luciferase, isoproterenol EC30 counter-screen | calls only at 10 µM | 2,200 tested, 63% active | AID 647;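 active = luminescence in either replicate above plate mean of wells with a partly effective reference agonist dose plus 3 SD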;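 note: isoproterenol raises cAMP through native beta-adrenoceptor Gs so signal bypasses D1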
Each line names hits and unclear results; the compound was inactive in the other large screens (follow-up assays come after a bar, where shown). This is a sample that favours compounds with a hit; in the whole collection about 8.2% have one here.

COc1ccc2ncn(-c3ccccc3)c2c1	D1 mod 5.15 | D1 PAM confirm 8964 | D1 no dopamine inactive | Isoprot counter inactive
COc1ccc(C(=O)Nn2c(C)ccc2C)cc1OC	D1 mod 9.63 | D1 PAM confirm 11780 | D1 no dopamine inactive | Isoprot counter active
O=S(=O)(Nc1nc2ccccc2nc1NCC1CCCO1)c1cccs1 (stereo not drawn)	D1 mod 8.63 | D1 PAM confirm 15576 | D1 no dopamine inactive | Isoprot counter active
CCOC(=O)C1CCCN(C(=O)c2ccc3c(=O)n(CCOC)c(=S)[nH]c3c2)C1 (stereo not drawn)	none
CCOc1cc(C(=O)NCCOC)ccc1OC	D1 mod 4.81 | D1 PAM confirm 7216 | D1 no dopamine inactive | Isoprot counter inactive
CC(C)c1nc2sc3c(SCC(=O)NCc4ccco4)ncnc3c2c2c1CCC2	D1 mod 13.6 | D1 PAM confirm 17912 | Isoprot counter inactive
C=CCSc1nc(N)c2c(C)c(C)sc2n1	D1 mod 4.9 | D1 PAM confirm 18248 | D1 no dopamine inactive | Isoprot counter active
CC1(C)NC(=O)N(CCOCCSc2ccccc2)C1=O	none
COc1ccc(CNC(=O)C2CCCN(S(=O)(=O)c3cnc[nH]3)C2)cc1 (stereo not drawn)	none
COc1ccc(N=C2NC(=O)/C(=C\C=C\c3ccccc3)S2)cc1	none (no result: RORA act, M1 antagonist, SF-1 act, D1 mod, M1 agonist)
CC(C#N)Sc1ncnc2sc3c(c12)CCC3 (stereo not drawn)	D1 mod 6.3 | D1 PAM confirm 21012 | D1 no dopamine inactive | Isoprot counter active
Cn1ncc2c(NCc3ccccc3)ncnc21	none
COc1ccc(C(=O)N2CCCc3ccccc32)cc1	none
Cc1nc(-c2ccccc2O)n(S(=O)(=O)N(C)C)n1	D1 mod 5.5 | D1 PAM confirm 8136 | D1 no dopamine inactive | Isoprot counter active
Cc1onc(-c2ccccc2)c1C(=O)Oc1cccnc1	D1 mod 6.7 | D1 PAM confirm 13128 | D1 no dopamine inactive | Isoprot counter active
O=c1[nH]c(C2CCCN(S(=O)(=O)c3ccccc3)C2)nc2c1nnn2Cc1ccccc1 (stereo not drawn)	D1 mod 4.2 | D1 PAM confirm 10532 | Isoprot counter active
N#CCSc1ncnc2sc3c(c12)CCC3	D1 mod 4.9 | D1 PAM confirm 12888 | D1 no dopamine inactive | Isoprot counter inactive
CN(C)c1nc(OCCOC(=O)COc2ccc(Cl)cc2Cl)nc(N(C)C)n1	none
CCOC(=O)c1[nH]cnc1C(=O)Nc1ccncc1	D1 mod 13 | D1 PAM confirm 14788 | D1 no dopamine inactive | Isoprot counter active
CCCOC(=O)c1ccc(NC(=O)CC(C)C)cc1	none (no result: RORA act, M1 antagonist, SF-1 act, D1 mod, M1 agonist)
C=CCSc1nc2c(c(=O)[nH]c(=O)n2C)n1C(C)C	D1 mod 9.52 | D1 PAM confirm 11684 | D1 no dopamine inactive | Isoprot counter active
O=C(NCCCN1CCCC1=O)Nc1ccc(Cl)cc1	none (no result: HePTP inh)
C=CCNc1nc(N)c(C(=O)c2ccc3c(c2)OCO3)s1	D1 mod 18.5 | D1 PAM confirm 14852 | D1 no dopamine inactive | Isoprot counter active
O=C(c1ccccc1)c1cc(Br)ccc1NC(=O)c1nc[nH]c1C(=O)O	none (no result: RORA act, M1 antagonist, SF-1 act, D1 mod, M1 agonist)
O=c1c2ccccc2nc(SCc2cccc(F)c2)n1Cc1ccco1	D1 mod 5.16 | D1 PAM confirm 10716 | D1 no dopamine inactive | Isoprot counter inactive
O=C(O)c1cccc(N2CCCC2=O)c1	none
CCOc1ccc(C(C)=O)cc1COC(=O)C1=COCCO1	D1 mod 4.7 | D1 PAM confirm 12532 | D1 no dopamine inactive | Isoprot counter active
CCn1nc(NC(=O)c2ccncc2)c2cc3ccccc3nc21	D1 mod 11 | D1 PAM confirm 15352 | D1 no dopamine inactive | Isoprot counter active
Cc1ccc2c(c1)NCCO2	none
COC(=O)c1c(N)c(C#N)c2n1CCCCC2	D1 mod 3.8 | D1 PAM confirm 7512 | Isoprot counter inactive
Cc1ccc(S(=O)(=O)NC(c2ccccc2)c2ccc(Br)cc2)cc1[N+](=O)[O-] (stereo not drawn)	none (no result: RORA act, M1 antagonist, SF-1 act, D1 mod, M1 agonist)
COC(=O)C(Nc1nccs1)(OC)C(F)(F)F (stereo not drawn)	none
O=C(Nc1ccc(NC(=O)C2CC2)nc1)c1ccccn1	none
CCOC(=O)C1=C(O)/C(=C/c2ccco2)SC1=Nc1cccc(Cl)c1	none (no result: RORA act, M1 antagonist, SF-1 act, D1 mod, M1 agonist)
Cc1cc(Oc2ccccc2)nc(-c2ccccc2)n1	D1 mod 2.71 | D1 PAM confirm 6804 | D1 no dopamine inactive | Isoprot counter active
Cn1nnnc1SCC(=O)Nc1nc(-c2ccccc2)c(-c2ccccc2)o1	D1 mod 3.7 | D1 PAM confirm 9488 | D1 no dopamine inactive | Isoprot counter inactive
COC(=O)C1(C(=O)OC)C(CC(C)C)C1(C(=O)OC)C(=O)OC	none (no result: RORA act, M1 antagonist, SF-1 act, D1 mod, M1 agonist)
Cc1cc(C)nc(SCC(=O)Nc2ncc3c(n2)CC(C)(C)CC3=O)n1	D1 mod 5.29 | D1 PAM confirm 7004 | D1 no dopamine inactive | Isoprot counter inactive
CCCCC(=O)Nc1ncc2c(n1)CC(C)(C)CC2=O	D1 mod 3.03 | D1 PAM confirm inactive | Isoprot counter inactive
O=c1oc2ccc3ccccc3c2cc1-c1nnc(-c2ccccc2)o1	none
CC1=NNC(=O)C1CCC(=O)N/N=C(\C)c1ccc(Br)cc1 (stereo not drawn)	none (no result: RORA act, M1 antagonist, SF-1 act, D1 mod, M1 agonist)
Cc1ccccc1OCCCC(=O)Nc1ccc(N2CCOCC2)cc1	none (no result: D1 mod)
Cc1c(N=CC=Nc2c(C)n(C)n(-c3ccccc3)c2=O)c(=O)n(-c2ccccc2)n1C	none (no result: M1 antagonist, M1 agonist)
COc1ccc(C2=NOC(C(=O)Nc3c(C)n(C)n(-c4ccccc4)c3=O)C2)cc1OC (stereo not drawn)	none
CCN(CC)c1ccc(NC(=O)CCN2C(=O)c3ccccc3C2=O)cc1	none (no result: RORA act, M1 antagonist, SF-1 act, D1 mod, M1 agonist)
Cc1c(N2C(=O)/C(=C/c3cccs3)SC2=S)c(=O)n(-c2ccccc2)n1C	none (no result: RORA act, M1 antagonist, SF-1 act, D1 mod, M1 agonist)
